Measurements published in paper PMC4112416 (MedChemComm, 2014).
Converted amounts (≈) assume the structure as drawn.

Columns and labels:
[1] = target: E. coli DNA topoisomerase I (Escherichia coli, UniProt P06612); test: Inhibition assay against E. coli DNA topoisomerase I; type: biochemical; details: gel titration, 6 nM enzyme
[2] = target: human DNA topoisomerase II (Homo sapiens, UniProt P11388); test: Inhibition assay against human DNA topoisomerase II; type: biochemical; details: 50 μM compound
How it was run: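 Relaxation of 200 ng supercoiled pBAD-GFPuv by 4 units human topoisomerase II. Compound final 5–50 μM (10 and 50 μM in gel panels). 30 min at 37 °C, stopped by phenol extraction. Run on 1% agarose without chloroquine and ethidium-stained. (−) supercoiled band was quantified as a fraction of all topoisomers.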

[3] = tested on: duplex DNA (dA60.dT60); test: UV thermal denaturation of AT rich DNA duplex; type: binding; details: 10 μM ligand, 1 μM duplex, 10 mM sodium cacodylate, 0.1 mM EDTA, 100 mM NaCl, pH 7.0
[4] = tested on: prostate cancer cell line DU-145; test: Cytotoxicity, sulforhodamine B assay; type: cell-based; details: DU-145, 48 h treatment, SRB
[5] = Cytotoxicity, sulforhodamine B assay; type: cell-based; details: human, DU-145 prostate cancer cells
[6] = target: T1, human DNA topoisomerase I (Homo sapiens, UniProt P11387); test: Inhibition assay against human DNA topoisomerase I; type: biochemical; details: 50 μM compound
T1 sequence (P11387 1-765): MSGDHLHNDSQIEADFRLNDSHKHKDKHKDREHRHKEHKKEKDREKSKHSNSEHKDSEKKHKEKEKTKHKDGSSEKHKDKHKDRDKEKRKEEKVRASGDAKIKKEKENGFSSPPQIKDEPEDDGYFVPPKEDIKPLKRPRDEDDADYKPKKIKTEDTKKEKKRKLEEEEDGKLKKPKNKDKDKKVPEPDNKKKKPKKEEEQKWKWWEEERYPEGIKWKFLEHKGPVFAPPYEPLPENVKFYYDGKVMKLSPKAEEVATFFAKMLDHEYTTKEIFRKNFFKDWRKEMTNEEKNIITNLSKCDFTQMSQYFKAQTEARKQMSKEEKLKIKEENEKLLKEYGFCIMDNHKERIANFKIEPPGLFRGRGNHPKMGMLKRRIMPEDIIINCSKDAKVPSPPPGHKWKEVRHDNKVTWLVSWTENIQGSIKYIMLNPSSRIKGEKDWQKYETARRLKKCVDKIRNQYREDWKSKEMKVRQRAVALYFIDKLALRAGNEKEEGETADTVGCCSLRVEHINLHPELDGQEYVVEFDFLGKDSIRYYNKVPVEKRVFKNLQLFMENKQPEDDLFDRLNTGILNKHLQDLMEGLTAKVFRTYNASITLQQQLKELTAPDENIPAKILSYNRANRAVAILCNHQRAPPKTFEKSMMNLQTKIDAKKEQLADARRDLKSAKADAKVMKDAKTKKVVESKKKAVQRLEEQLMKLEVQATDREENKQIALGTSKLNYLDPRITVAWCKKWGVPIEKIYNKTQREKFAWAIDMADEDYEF

[7] = target: E. coli DNA gyrase (Escherichia coli, UniProt P0AES4+P0AES6); test: Inhibition assay against E. coli DNA gyrase; type: biochemical; details: 1 to 50 μM compound
[8] = tested on: S. aureus 33591; test: MIC by microbroth dilution; type: cell-based; details: Staphylococcus aureus, 33591, 24 h, read-out: MIC S2
How it was run: (§1)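 CLSI microbroth dilution in Mueller-Hinton broth. Log-phase cultures (37 °C, shaking) were pelleted and resuspended in 0.85% saline to OD625 0.1, giving final 5×10^5 CFU/mL. Triplicate wells were incubated 24 h at 37 °C and read at OD625. MIC is given as a range where no sharp growth inflection occurred.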

[9] = tested on: E. faecalis 29212; test: MIC by microbroth dilution; type: cell-based; details: Enterococcus faecalis, 29212, 24 h, read-out: MIC S6
How it was run: as §1

Sequence of E. coli DNA topoisomerase I (P06612 whole entry): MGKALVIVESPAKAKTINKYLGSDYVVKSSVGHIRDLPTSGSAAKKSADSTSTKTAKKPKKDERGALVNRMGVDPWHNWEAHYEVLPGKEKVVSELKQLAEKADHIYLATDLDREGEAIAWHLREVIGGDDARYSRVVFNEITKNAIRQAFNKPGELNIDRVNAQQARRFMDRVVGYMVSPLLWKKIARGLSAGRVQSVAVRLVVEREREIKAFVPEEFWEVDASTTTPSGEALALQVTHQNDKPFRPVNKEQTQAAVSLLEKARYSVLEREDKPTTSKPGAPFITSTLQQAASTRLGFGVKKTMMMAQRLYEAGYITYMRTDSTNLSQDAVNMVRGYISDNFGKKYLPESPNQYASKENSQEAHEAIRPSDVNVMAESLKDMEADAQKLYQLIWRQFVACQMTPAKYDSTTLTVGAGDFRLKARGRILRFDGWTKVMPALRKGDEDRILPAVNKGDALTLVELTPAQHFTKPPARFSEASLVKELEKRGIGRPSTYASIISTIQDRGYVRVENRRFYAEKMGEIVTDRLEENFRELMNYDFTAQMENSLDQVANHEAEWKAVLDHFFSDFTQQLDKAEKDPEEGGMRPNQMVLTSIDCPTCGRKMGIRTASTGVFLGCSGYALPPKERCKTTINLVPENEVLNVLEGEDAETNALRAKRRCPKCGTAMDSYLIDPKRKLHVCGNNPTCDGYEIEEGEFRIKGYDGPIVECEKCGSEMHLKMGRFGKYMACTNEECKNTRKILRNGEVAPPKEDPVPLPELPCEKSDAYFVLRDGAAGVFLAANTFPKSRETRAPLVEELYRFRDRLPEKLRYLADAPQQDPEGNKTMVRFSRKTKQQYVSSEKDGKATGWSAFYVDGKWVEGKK
Sequence of human DNA topoisomerase II (P11388 whole entry): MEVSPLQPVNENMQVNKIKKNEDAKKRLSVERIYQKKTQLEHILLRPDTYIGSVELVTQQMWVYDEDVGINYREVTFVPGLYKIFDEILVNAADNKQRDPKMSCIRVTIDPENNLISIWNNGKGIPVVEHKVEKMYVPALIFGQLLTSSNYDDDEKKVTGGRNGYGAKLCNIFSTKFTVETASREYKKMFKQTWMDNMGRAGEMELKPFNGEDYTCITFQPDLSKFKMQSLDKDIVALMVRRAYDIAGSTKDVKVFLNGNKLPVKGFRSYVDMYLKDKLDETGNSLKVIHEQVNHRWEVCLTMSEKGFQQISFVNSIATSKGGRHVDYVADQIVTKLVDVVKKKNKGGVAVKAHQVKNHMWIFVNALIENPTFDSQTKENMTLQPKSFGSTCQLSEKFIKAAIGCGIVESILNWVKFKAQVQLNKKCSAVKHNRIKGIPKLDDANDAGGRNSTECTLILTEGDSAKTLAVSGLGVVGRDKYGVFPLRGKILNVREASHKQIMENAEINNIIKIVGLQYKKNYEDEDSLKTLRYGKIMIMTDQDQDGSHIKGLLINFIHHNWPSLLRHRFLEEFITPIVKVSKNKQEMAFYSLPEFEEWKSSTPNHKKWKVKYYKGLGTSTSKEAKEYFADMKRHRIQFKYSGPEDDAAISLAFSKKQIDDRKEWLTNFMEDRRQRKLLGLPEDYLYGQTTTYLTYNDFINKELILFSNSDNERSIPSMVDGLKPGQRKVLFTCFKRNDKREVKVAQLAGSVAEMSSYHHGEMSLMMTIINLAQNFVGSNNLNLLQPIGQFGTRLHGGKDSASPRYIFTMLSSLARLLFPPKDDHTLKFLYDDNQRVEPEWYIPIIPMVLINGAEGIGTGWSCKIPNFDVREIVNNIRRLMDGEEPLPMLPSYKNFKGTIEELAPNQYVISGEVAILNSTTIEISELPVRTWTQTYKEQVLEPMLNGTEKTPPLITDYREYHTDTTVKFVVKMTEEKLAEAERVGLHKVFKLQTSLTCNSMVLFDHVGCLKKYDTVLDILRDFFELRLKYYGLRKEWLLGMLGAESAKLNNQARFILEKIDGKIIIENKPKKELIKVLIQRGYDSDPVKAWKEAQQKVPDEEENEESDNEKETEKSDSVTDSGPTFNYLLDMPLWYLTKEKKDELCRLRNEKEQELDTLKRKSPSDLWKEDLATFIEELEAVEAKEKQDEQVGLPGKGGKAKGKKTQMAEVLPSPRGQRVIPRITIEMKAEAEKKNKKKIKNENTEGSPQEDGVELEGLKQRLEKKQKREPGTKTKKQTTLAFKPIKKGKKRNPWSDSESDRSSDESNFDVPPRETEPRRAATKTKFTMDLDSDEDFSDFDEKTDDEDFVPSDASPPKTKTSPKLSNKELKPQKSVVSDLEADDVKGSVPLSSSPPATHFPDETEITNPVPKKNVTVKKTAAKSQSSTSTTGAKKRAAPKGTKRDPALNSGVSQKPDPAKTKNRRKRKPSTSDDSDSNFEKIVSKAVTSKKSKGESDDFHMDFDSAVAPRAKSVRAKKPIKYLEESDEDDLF
Sequence of E. coli DNA gyrase (P0AES4 whole entry, one chain of several): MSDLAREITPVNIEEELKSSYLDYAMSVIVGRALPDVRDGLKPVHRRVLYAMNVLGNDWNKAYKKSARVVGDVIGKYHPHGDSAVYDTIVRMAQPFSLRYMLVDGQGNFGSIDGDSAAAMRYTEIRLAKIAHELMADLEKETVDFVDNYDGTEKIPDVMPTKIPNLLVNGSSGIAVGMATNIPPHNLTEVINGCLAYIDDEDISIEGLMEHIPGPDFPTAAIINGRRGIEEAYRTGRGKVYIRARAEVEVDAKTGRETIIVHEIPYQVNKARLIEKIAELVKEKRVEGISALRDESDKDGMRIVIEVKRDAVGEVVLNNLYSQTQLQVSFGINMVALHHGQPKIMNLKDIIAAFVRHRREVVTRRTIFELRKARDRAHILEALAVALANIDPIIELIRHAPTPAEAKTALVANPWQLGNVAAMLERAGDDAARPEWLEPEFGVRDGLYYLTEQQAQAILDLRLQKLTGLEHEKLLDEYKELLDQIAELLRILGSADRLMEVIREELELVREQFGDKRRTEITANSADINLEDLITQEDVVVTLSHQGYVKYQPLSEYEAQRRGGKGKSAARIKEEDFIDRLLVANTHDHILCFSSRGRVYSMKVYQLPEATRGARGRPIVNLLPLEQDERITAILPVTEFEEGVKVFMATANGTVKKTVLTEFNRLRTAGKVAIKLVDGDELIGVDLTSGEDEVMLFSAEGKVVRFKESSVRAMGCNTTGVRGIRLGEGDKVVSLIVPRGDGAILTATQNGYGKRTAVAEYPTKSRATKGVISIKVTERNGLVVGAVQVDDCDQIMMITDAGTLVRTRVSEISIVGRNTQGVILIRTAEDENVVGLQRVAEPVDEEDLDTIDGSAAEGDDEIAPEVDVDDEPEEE

Row | SMILES | concentration needed to completely inhibit the activities of E. coli DNA topoisomerase I [1] | inhibition of human DNA topoisomerase II activities [2] | Tm [3] [°C] | MIC [9] [µg/mL] | other results
1 | C#CCOc1ccc(-c2nc3ccc(-c4nc5ccc(N6CCN(C)CC6)cc5[nH]4)cc3[nH]2)cc1 [DPA 151, 6-(4-methylpiperazin-1-yl)-2′-(4-(prop-2-ynyloxy)phenyl)-1H,3′H-2,5′-bibenzo[d]imidazole] | approximately 5 μM | partially inhibit | 85.4 |  | 
2 | C#CCCCCOc1ccc(-c2nc3ccc(-c4nc5ccc(N6CCN(C)CC6)cc5[nH]4)cc3[nH]2)cc1 [DPA 152, 2′-(4-(hex-5-ynyloxy)phenyl)-6-(4-methylpiperazin-1-yl)-1H,3′H-2,5′-bibenzo[d]imidazole] |  |  | 83.4 |  | cytotoxicity relative to Hoechst 33242 [4]: nearly twice as toxic as Hoechst 33242
3 | C#CCCCCCCCCCOc1ccc(-c2nc3ccc(-c4nc5ccc(N6CCN(C)CC6)cc5[nH]4)cc3[nH]2)cc1 [DPA 153, 6-(4-methylpiperazin-1-yl)-2′-(4-(undec-10-ynyloxy)phenyl)-1H,3′H-2,5′-bibenzo[d]imidazole] |  |  | 70.5 |  | IC50 at 48 h [5]: > 10 µM
4 | C#CCOCCCCOc1ccc(-c2nc3ccc(-c4nc5ccc(N6CCN(C)CC6)cc5[nH]4)cc3[nH]2)cc1 [DPA 154, 6-(4-methylpiperazin-1-yl)-2′-(4-(4-(prop-2-ynyloxy)butoxy)phenyl)-1H,3′H-2,5′-bibenzo[d]imidazole] |  |  | 85.9 |  | 
5 | CN1CCN(c2ccc3[nH]c(-c4ccc5[nH]c(-c6ccc(O)cc6)nc5c4)nc3c2)CC1 [Hoechst 33258] | approximately 20 μM | completely inhibit | 87.1 | 16 to 32 (≈ 37.7 to 75.4 µM) | supercoiled DNA template prevented from relaxation by human DNA topoisomerase I [6]: about 70%; inhibition of DNA gyrase's activities [7]: did not inhibit; MIC [8]: 16 to 32 µg/mL (≈ 37.7 to 75.4 µM)
6 | CCOc1ccc(-c2nc3cc(-c4nc5cc(N6CCN(C)CC6)ccc5[nH]4)ccc3[nH]2)cc1 [Hoechst 33342] |  |  | 86.6 | 16 to 32 (≈ 35.4 to 70.7 µM) | 
